Bioassay records from PubChem BioAssay.
Rows were chosen to be rich in hits. Some 2.2% of all compounds tested hit in one or more screens of this group.
PfG6PD inh – PfG6PD (Plasmodium falciparum) enzyme inhibition; PfGluPho enzyme, NADPH resazurin-diaphorase fluorescence; inhibition, % at 20 µM; 0.78% of 350,000 active;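 active = inhibition reaching at least a set limit at 20 µM in the primary screen, cut at about 59% in these data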
Granule exo inh – lytic granule exocytosis inhibition; TALL-104 LAMP-1 surface exposure, flow cytometry; cells stimulated with thapsigargin and PMA; inhibition, % at 10 µM; 0.66% of 360,000 active; AID 651702;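 active = inhibition above about 55%, limit read from the data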
HKDC1 inhibitor – inhibitors of human hexokinase HKDC1 | Q2TB90 | recombinant HKDC1, G6PDH/diaphorase resazurin coupled fluorescence | inhibition, % at 20 µM | 0.16% of 340,000 active;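 active = inhibition above about 35% when tested at 20 µM, limit read from the data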
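Test system: recombinant HKDC1 (HK5) hexokinase enzyme, produced in-house / Doses: 20 µM test compound, 1% DMSO / Timing: 90 min, room temperature / Detection: G6PDH/diaphorase-coupled fluorescence, 1 mM NADP, 100 µM resazurin, 525/613 nm / Control set: DMSO wells with and without enzyme mix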
ABHD5 PLIN5 PPI – inhibitors of human ABHD5-perilipin-5 interaction | Split G. princeps luciferase complementation, luminescence, 4 h | 0.78% of 360,000 active | Q00G26+Q8WTS1 | AID 602281 | inhibition, % at 4 µM;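 active = inhibition above the mean inhibition across every tested compound plus 3 SD, cut at about 22% in these data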
Target sequence (Q00G26 whole entry, looked up): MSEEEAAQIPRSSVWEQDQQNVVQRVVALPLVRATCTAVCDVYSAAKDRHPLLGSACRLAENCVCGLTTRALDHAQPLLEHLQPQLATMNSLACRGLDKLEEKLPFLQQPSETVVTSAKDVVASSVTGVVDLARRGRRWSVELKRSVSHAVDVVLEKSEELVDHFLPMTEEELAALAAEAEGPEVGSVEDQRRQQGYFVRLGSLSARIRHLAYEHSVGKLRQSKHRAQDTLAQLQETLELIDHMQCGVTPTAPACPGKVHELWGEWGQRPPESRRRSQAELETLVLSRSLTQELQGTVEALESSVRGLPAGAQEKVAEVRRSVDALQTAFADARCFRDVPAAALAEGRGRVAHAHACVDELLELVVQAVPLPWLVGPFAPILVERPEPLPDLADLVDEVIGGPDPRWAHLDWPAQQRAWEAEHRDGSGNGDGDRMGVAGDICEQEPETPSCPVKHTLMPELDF
Target sequence (Q8WTS1 whole entry, looked up): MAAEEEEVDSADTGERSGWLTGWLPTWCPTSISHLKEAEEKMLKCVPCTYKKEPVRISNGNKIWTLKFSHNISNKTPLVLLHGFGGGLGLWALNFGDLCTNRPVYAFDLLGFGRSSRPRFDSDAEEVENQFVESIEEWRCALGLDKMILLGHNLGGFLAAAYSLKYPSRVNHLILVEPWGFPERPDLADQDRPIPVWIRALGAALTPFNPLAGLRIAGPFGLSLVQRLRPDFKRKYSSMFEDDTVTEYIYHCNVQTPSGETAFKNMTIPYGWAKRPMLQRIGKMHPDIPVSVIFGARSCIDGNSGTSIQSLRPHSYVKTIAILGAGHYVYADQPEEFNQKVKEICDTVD
PfGluPho conf – confirmation of Plasmodium falciparum G6PD inhibitors | shares compounds with PfG6PD inh | recombinant PfGluPho, NADPH-diaphorase-resazurin fluorescence | inhibition, % at 20 µM | 34% of 2,400 active | AID 504753;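 active = inhibition of at least 50% at 20 µM in any single replicate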
Diaph ctr 10uM – inhibits diaphorase or oxidizes, flagging false PfG6PD hits. diaphorase-coupled resazurin reduction, fluorescence, NADPH 10 uM. 39% of 820 active. shares compounds with PfG6PD inh. inhibition, % at 20 µM. AID 504862;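 active = average inhibition reaching 50% or more with the compound at 20 µM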;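 also: resorufin red fluorescence formed as diaphorase reduces resazurin using NADPH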
Diaph ctr 30uM – inhibits diaphorase or oxidizes, flagging false PfG6PD hits; shares compounds with PfG6PD inh; Diaphorase/resazurin coupled assay, resorufin fluorescence, 30 uM NADPH; inhibition, % at 20 µM; 29% of 820 active; AID 504863;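 active = inhibition averaging 50% or more, tested at 20 µM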
Large screens that a line does not name were inactive (follow-up assays come after a bar, where shown).

CC(OC(=O)c1cc(=O)[nH]c2ccccc12)C(=O)NCc1ccccc1 (stereo not given)	none
Cc1ccc(C(=O)Nc2sc(C)c(C)c2C(=O)c2ccccc2)cc1	PfG6PD inh 82 | PfGluPho conf inactive
Cc1ccc(/C=C/C(=O)c2ccccc2O)cc1	none
COc1ccc(C(C)=O)cc1CSc1ccc(S(=O)(=O)N2CCOCC2)cn1	none
O=[N+]([O-])c1ccc(-c2nc3ccc([N+](=O)[O-])cc3[nH]2)cc1	PfG6PD inh 86 | PfGluPho conf inactive
CN1CCN(C(=O)C2=NOC3(C2)C(=O)Nc2ccccc23)CC1 (stereo not given)	none (no result: PfG6PD inh, HKDC1 inhibitor)
COc1ccc(N=Cc2[nH]c3ccccc3c2O)cc1	PfG6PD inh 59 | PfGluPho conf inactive
Nc1cc(S(=O)(=O)Nc2cc(Cl)ccc2Cl)ccc1N1CCOCC1	PfG6PD inh 61 | PfGluPho conf inactive
O=C1C=C(Nc2ccccc2O)c2ccccc2C1=O	none
Cc1coc2c1C(=O)C(=O)c1c-2ccc2c1CCCC2(C)C	none
O=C(/C=C/[C@H]1O[C@@H](n2cnc3c(NC(=O)c4ccccc4)ncnc32)[C@H](O)[C@@H]1O)NCc1cccs1	none (no result: PfG6PD inh, HKDC1 inhibitor)
COc1cc(/C=C2/C(=O)NN(c3ccc(C)c(Cl)c3)C2=O)cc([N+](=O)[O-])c1O	none
Oc1cc(CNCc2ccccc2)c(O)cc1CNCc1ccccc1	PfG6PD inh 70 | PfGluPho conf 49 | Diaph ctr 10uM inactive | Diaph ctr 30uM inactive
CCC1Nc2ncnc(N3CCc4ccccc4C3)c2N(Cc2ccc(Br)cc2)C1=O (stereo not given)	none (no result: PfG6PD inh, HKDC1 inhibitor)
Nc1cc(N)c(OCC(F)(F)F)cc1OCC(F)(F)F	PfG6PD inh 99 | PfGluPho conf 94 | Diaph ctr 10uM inactive | Diaph ctr 30uM inactive
C/C(=N\NC(=O)c1cccc(S(=O)(=O)N2CCOCC2)c1)c1ccc(C#N)cc1	none
COc1ccc(Cc2ccccc2C(=O)O)cc1	none
Nc1ccc(Oc2ncccn2)cc1	PfG6PD inh 66 | PfGluPho conf inactive
O=C(Cc1csc(N2CCOCC2)n1)N/N=C/c1ccc(O)c(O)c1O	PfG6PD inh 72 | PfGluPho conf 62 | Diaph ctr 10uM 57 | Diaph ctr 30uM 64
Cc1ccc(NC2Sc3ccccc3NC2=O)cc1Cl (stereo not given)	PfG6PD inh 82 | PfGluPho conf inactive
Cc1cc(S(=O)(=O)ON2C(=O)c3ccccc3C2=O)ccc1F	PfG6PD inh 65 | PfGluPho conf inactive
COc1ccc(OCc2cc(C(=O)N3C[C@H]4CC[C@H]3C4)no2)c(Cl)c1	none
Cc1cc(C)c(C)c(S(=O)(=O)Nc2ccccc2N2CCOCC2)c1C	PfG6PD inh 65 | PfGluPho conf inactive
CCOC(=O)CCC(=O)Nc1ccc([N+](=O)[O-])cc1C	none
O=C(CSc1nnc(COc2ccccc2Cl)o1)NC(=O)NCc1ccco1	none
Cc1ccc(OCCCn2cc(C#N)c3ccccc32)cc1	PfG6PD inh 68 | PfGluPho conf inactive
Cc1sc(NC(=O)c2ccccc2)c(C(=O)c2ccccc2)c1C	PfG6PD inh 63 | PfGluPho conf inactive
CCOC(=O)C(C(=O)OCC)C(=O)c1cccc2ccc3ccccc3c12	none (no result: HKDC1 inhibitor)
N#Cc1cn(CCOc2ccc(F)cc2)c2ccccc12	PfG6PD inh 84 | PfGluPho conf inactive
Cn1c(=O)n(Cc2ccccc2Cl)c(=O)c2c1[nH]c(=S)n2C	PfG6PD inh 60 | PfGluPho conf inactive
O=[N+]([O-])c1cccc(COc2ncnc3cc([N+](=O)[O-])ccc23)c1	none
O=S(=O)(Nc1ccccc1N1CCOCC1)c1ccc(Cl)cc1	PfG6PD inh 70 | PfGluPho conf inactive
CC(=O)COC(=O)C1=NN(c2ccccc2)C(=O)CC1	none
Cn1c(=O)[nH]c(=O)c2c1[nH]c(=S)n2CCCc1ccccc1	PfG6PD inh 75 | PfGluPho conf 49 | Diaph ctr 10uM inactive | Diaph ctr 30uM inactive
O=C(CCl)N(O)c1ccc(C=Cc2ccccc2)cc1	PfG6PD inh 62 | PfGluPho conf inactive
Cc1ccc(/C=N/NC(=O)NC2CCCCC2)o1	none
O=C(O)CCCN1C(=O)/C(=C\c2ccccc2OCc2ccccc2)SC1=S	none
COc1ccccc1C1NC(=O)NC(C)=C1C(=O)OCC1CCCCC1 (stereo not given)	none (no result: HKDC1 inhibitor)
O=S(=O)(Nc1ccccc1N1CCCCC1)c1ccc(F)cc1	PfG6PD inh 69 | PfGluPho conf inactive
N#CC1=C2SCN(Cc3ccco3)CN2C(=O)CC1c1ccc(Cl)cc1 (stereo not given)	none
